Results pooled from the literature.
Compare with care: the assays were run in different laboratories. pIC50, pKd: −log10 of the molar value.
Target: Platelet-derived growth factor receptor beta (PDGFRB, Homo sapiens, UniProt P09619)

Structure (SMILES) | read-out | mode | method | quantity | result
Cc1cnc(-c2ccc(-c3ccc(NC(=O)Nc4c(F)cc(F)cc4F)cc3F)c3c2C(=O)NC3)[nH]1 | binding |  | competition with immobilised ligand | pKd | 9.40
FC(F)(F)c1ccc(CNc2ccc(Cc3c[nH]c4ncc(Cl)cc34)cn2)cn1 | enzyme activity | inhibitor |  | pIC50 | 8.10
Cc1ccc(NC(=O)c2ccc(CN3CCS(=N)(=O)CC3)cc2)cc1Nc1nccc(-c2cccnc2)n1 | binding |  | competition with immobilised ligand | pKd | 7.72
CCN1CCN(Cc2ccc(C(=O)Nc3ccc(C)c(Oc4ccc5c(c4)CC(=O)N5)c3)cc2C(F)(F)F)CC1 | enzyme activity | inhibitor |  | pIC50 | < 5.00
Cc1ccc(NC(=O)c2ccc(C)c(C(F)(F)F)c2)cc1C#Cc1nn(C2CCC(O)CC2)c2ncnc(N)c12 (centres unmarked) | enzyme activity | inhibitor | radiometric | pIC50 | < 5.00
COc1ccc2c(Oc3ccc4c(C(=O)Nc5ccccc5N)cccc4c3)ccnc2c1 | enzyme activity | inhibitor |  | pIC50 | 7.03
C=CC(=O)Nc1cccc(CN2C(=O)N(c3c(Cl)c(OC)cc(OC)c3Cl)Cc3cnc(NCCCCN(CC)CC)nc32)c1 | binding |  | competition with immobilised ligand | pKd | 6.32
Cc1cc(Nc2cc3ncccc3c(N[C@@H]3C[C@H]4CC[C@@H](C3)N4CCC#N)n2)n[nH]1 | binding |  | competition with immobilised ligand | pKd | 7.17
